# According to ChEMBL document CHEMBL1124286, “(R)-(-)-10-methyl-11-hydroxyaporphine: a highly selective serotonergic agonist” (1988):
# Key:
# [1] = Ratio of 5-HT concentration to 5-HIAA concentration in olfactory tubercle region of brain; type: functional
# Summary of the method: (§1)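 Male Sprague-Dawley rats (150-250 g) given 4 mg/kg sc; killed 30 min later. Brain regions dissected, weighed, homogenized in 0.01 N HClO4, kept on ice 15 min, centrifuged 13000g 2 min. Supernatant analysed by HPLC with electrochemical detection: C-18 reverse-phase column, 0.1 M sodium phosphate mobile phase with EDTA, octanesulfonic acid, 10% MeOH, pH 3.8; glassy carbon electrode at +0.65. Compared with untreated controls by ANOVA and multiple regression.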
# [2] = species: Rattus norvegicus; assay: Influence on 5-hydroxy tryptamine (5-HT) concentration in olfactory tubercle region of brain; type: functional, organism-based; summary of the method: as §1
# [3] = species: Rattus norvegicus; assay: Influence on 5-hydroxyindoleacetic acid (5-HIAA) concentration in parietal cortex region of brain; type: functional, organism-based; summary of the method: as §1
# [4] = species: Rattus norvegicus; assay: Influence on 5-hydroxy tryptamine (5-HT) concentration in hippocampus region of brain; type: functional, organism-based; summary of the method: as §1
# [5] = species: Rattus norvegicus; assay: Influence on 5-hydroxyindoleacetic acid (5-HIAA) concentration in septum region of brain; type: functional, organism-based; summary of the method: as §1
# [6] = species: Rattus norvegicus; assay: Influence on 5-hydroxyindoleacetic acid (5-HIAA) concentration in caudate region of brain; type: functional, organism-based; summary of the method: as §1
# [7] = Ratio of 5-HT concentration to 5-HIAA concentration in parietal cortex region of brain; type: functional; summary of the method: as §1
# [8] = species: Rattus norvegicus; assay: Influence on 5-hydroxyindoleacetic acid (5-HIAA)concentration in amygdala region of brain; type: functional, organism-based; summary of the method: as §1
# [9] = species: Rattus norvegicus; assay: Influence on 5-hydroxy tryptamine (5-HT) concentration in parietal cortex region of brain; type: functional, organism-based; summary of the method: as §1
# [10] = species: Rattus norvegicus; assay: Influence on 5-hydroxyindoleacetic acid (5-HIAA) concentration in frontal cortex region of brain; type: functional, organism-based; summary of the method: as §1
# [11] = species: Rattus norvegicus; assay: Influence on 5-hydroxy tryptamine (5-HT) concentration in hypothalamus region of brain; type: functional, organism-based; summary of the method: as §1
# [12] = species: Rattus norvegicus; assay: Influence on 5-hydroxyindoleacetic acid (5-HIAA) concentration in hippocampus region of brain; type: functional, organism-based; summary of the method: as §1
# [13] = species: Rattus norvegicus; assay: Influence on 5-hydroxyindoleacetic acid (5-HIAA) concentration in olfactory tubercle region of brain; type: functional, organism-based; summary of the method: as §1
# [14] = Ratio of 5-HT concentration to 5-HIAA concentration in amygdala region of brain; type: functional; summary of the method: as §1
# [15] = species: Rattus norvegicus; assay: Influence on 5-hydroxy tryptamine (5-HT) concentration in septum region of brain; type: functional, organism-based; summary of the method: as §1
# [16] = Ratio of 5-HT concentration to 5-HIAA concentration in hypothalamus region of brain; type: functional; summary of the method: as §1
# [17] = species: Rattus norvegicus; assay: Influence on 5-hydroxyindoleacetic acid (5-HIAA) concentration in hypothalamus region of brain; type: functional, organism-based; summary of the method: as §1
# [18] = species: Rattus norvegicus; assay: Influence on 5-hydroxy tryptamine (5-HT) concentration in caudate region of brain; type: functional, organism-based; summary of the method: as §1
# [19] = Ratio of 5-HT concentration to 5-HIAA concentration in septum region of brain; type: functional; summary of the method: as §1
# [20] = Ratio of 5-HT concentration to 5-HIAA concentration in caudate region of brain; type: functional; summary of the method: as §1
# [21] = Ratio of 5-HT concentration to 5-HIAA concentration in frontal cortex region of brain; type: functional; summary of the method: as §1
# [22] = species: Rattus norvegicus; assay: Influence on 5-hydroxy tryptamine (5-HT) concentration in amygdala region of brain; type: functional, organism-based; summary of the method: as §1
# [23] = species: Rattus norvegicus; assay: Influence on 5-hydroxy tryptamine (5-HT) concentration in frontal cortex region of brain; type: functional, organism-based; summary of the method: as §1
# [24] = Ratio of 5-HT concentration to 5-HIAA concentration in hippocampus region of brain; type: functional; summary of the method: as §1
smiles,measurement,setting,value
CCCN(CCC)C1CCc2cccc(O)c2C1 (centres undefined) [8-OH-DPAT],Ratio,[1],5.9
same,Concentration,[2],8.3 nM/g
same,Concentration,[3],0.8 nM/g
same,Concentration,[4],4.2 nM/g
same,Concentration,[5],1.5 nM/g
same,Concentration,[6],2.6 nM/g
same,Ratio,[7],4.1
same,Concentration,[8],1 nM/g
same,Concentration,[9],3.1 nM/g
same,Concentration,[10],0.8 nM/g
same,Concentration,[11],7.1 nM/g
same,Concentration,[12],1.7 nM/g
same,Concentration,[13],1.4 nM/g
same,Ratio,[14],5.8
same,Concentration,[15],4.5 nM/g
same,Ratio,[16],3.9
same,Concentration,[17],1.9 nM/g
same,Concentration,[18],3.6 nM/g
same,Ratio,[19],3
same,Ratio,[20],1.5
same,Ratio,[21],5.8
same,Concentration,[22],4.9 nM/g
same,Concentration,[23],4.2 nM/g
same,Ratio,[24],2.5
